We go through nine molecules from ChEMBL document CHEMBL3091397, “Structural effects on persister control by brominated furanones” (Bioorg Med Chem Lett, 2013).

In data set [1] the test system is Pseudomonas aeruginosa. The experiment in a line: Antibacterial activity against Pseudomonas aeruginosa PAO1 assessed as viability of persister cells at 2 ug/mL after 2 hrs.
In data set [2] the test system is Vibrio harveyi. The experiment in a line: Toxicity in Vibrio harveyi ATCC BAA-1118 assessed as effect on cell viability after 1.5 hrs by bioluminescence assay. It is filed as organism-based. An outline of the steps:
(§1)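 V. harveyi BB886 QS reporter was exposed to furanones at various concentrations in the bioluminescence assay. Viable cells were counted as CFU after treatment.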

The test system of data set [3] is Vibrio harveyi. The experiment in a line: Inhibition of AHL-mediated quorum sensing in Vibrio harveyi ATCC BAA-1118 after 1.5 hrs by bioluminescence assay. In short, it runs like this:
(§2)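 V. harveyi BB886 reporter, which emits light in response to extracellular AHL, was incubated with or without furanone at various concentrations (Surette method, modified). Bioluminescence was normalized to viable CFU to give relative bioluminescence versus untreated.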

The subject of data set [4] is Vibrio harveyi. The data set is described as follows: Inhibition of AHL-mediated quorum sensing in Vibrio harveyi ATCC BAA-1118 at 0.5 ug/mL after 1.5 hrs by bioluminescence assay relative to control. An outline of the steps:
as §2

Data set [5] concerns Pseudomonas aeruginosa. The data set is described as follows: Potentiation of ciprofloxacin-induced antibacterial activity against Pseudomonas aeruginosa PAO1 assessed as sensitive persister cells at 2 ug/mL after 3.5 hrs. It is filed as functional. In short, it runs like this: (§3)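 Isolated PAO1 persisters were given furanone at 2 µg/mL for 2 h. A portion of each sample then received 200 µg/mL ciprofloxacin for 3.5 h. Surviving persisters were counted as CFU.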

Data set [6] concerns Pseudomonas aeruginosa. The data set is described as follows: Antibacterial activity against Pseudomonas aeruginosa PAO1 assessed as viability of persister cells at 2 ug/mL after 2 hrs. The class given is functional. In short, it runs like this:
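Persisters isolated from P. aeruginosa PAO1 per an earlier protocol, exposed to furanone for 2 h. Viability was counted as CFU by plating on LB agar immediately after treatment.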

For data set [7], the system named is Vibrio harveyi. The experiment in a line: Toxicity in Vibrio harveyi ATCC BAA-1118 assessed as effect on cell viability up to 10 ug/mL after 1.5 hrs by bioluminescence assay. The class given is organism-based. An outline of the steps: as §1
Data set [8] has as its system Vibrio harveyi. The experiment in a line: Inhibition of AHL-mediated quorum sensing in Vibrio harveyi ATCC BAA-1118 at 30 ug/mL after 1.5 hrs by bioluminescence assay. In short, it runs like this: as §2
For data set [9], the system named is Pseudomonas aeruginosa. The experiment in a line: Potentiation of ciprofloxacin-induced antibacterial activity against Pseudomonas aeruginosa PAO1 assessed as persister cells at 2 ug/mL after 3.5 hrs. The class given is functional, organism-based. In short, it runs like this:
as §3

For data set [10], the system named is Vibrio harveyi. The experiment in a line: Toxicity in Vibrio harveyi ATCC BAA-1118 assessed as effect on cell viability at 30 ug/mL after 1.5 hrs by bioluminescence assay. It is filed as organism-based. An outline of the steps:
as §1

Data set [11] has as its system Vibrio harveyi. The data set is described as follows: Inhibition of AHL-mediated quorum sensing in Vibrio harveyi ATCC BAA-1118 at 10 ug/mL after 1.5 hrs by bioluminescence assay relative to control. In short, it runs like this:
as §2

The test system of data set [12] is Vibrio harveyi. The data set is described as follows: Toxicity in Vibrio harveyi ATCC BAA-1118 assessed as effect on cell viability up to 60 ug/mL after 1.5 hrs by bioluminescence assay. It is filed as organism-based. An outline of the steps: as §1
In data set [13] the test system is Vibrio harveyi. The data set is described as follows: Inhibition of AHL-mediated quorum sensing in Vibrio harveyi ATCC BAA-1118 up to 60 ug/mL after 1.5 hrs by bioluminescence assay. In short, it runs like this:
as §2

Data set [14] concerns Pseudomonas aeruginosa. The experiment in a line: Antibacterial activity against Pseudomonas aeruginosa PAO1 assessed as viability of persister cells at 200 ug/mL after 3.5 hrs. The class given is functional, organism-based. An outline of the steps: as §3

The source made the active and inactive calls. No cut-off for these calls is given here.

The term inhibition denotes the relative decrease from the control value, in per cent. `CC1=C(Br)C(Br)(C(Br)Br)OC1=O` (stereo unspecified): the outcome in [1] was Active. Besides, the Activity entry in data set [2] was “Non-toxic”. In addition, the inhibition entry in [3] is “inactive”.
Consider `O=C1OC(=C(Br)Br)C=C1C(Br)Br`, for which the outcome in [1] was Active. In [4], this molecule registered an inhibition of 55.9%. Moreover, the Activity entry in data set [2] is reported as “Non-toxic”.
Turning to `CC1=C(Br)C(C(Br)Br)OC1=O` (stereo unspecified), the Activity is given as 99.99% in data set [5], 64.6% in data set [6] and “Non-toxic” in data set [2]. The inhibition entry in data set [3] was “inactive”.
For the molecule `CC1=CC(=C(Br)Br)OC1=O`, the Activity result is listed as “Non-toxic” in [7] and “Toxic” in data set [10]. Also, the outcome in data set [6] was inactive. For the same molecule, the inhibition entry in data set [8] was “Active”. In addition, in data set [9], the outcome was Active. Moreover, the inhibition in data set [11] was 100%; in [3], “Dose-dependent effect”.
In turn, `O=C1OC(=C(Br)Br)C=C1CBr` yielded an inhibition in data set [4] of 91.2%. Besides, the result in data set [6] was inactive. The Activity result in [2] was “Non-toxic”. Moreover, the outcome in [9] was Active.
As for `COC1=CC(=O)OC1`, the outcome in [1] was inactive. Also, the Activity entry in data set [12] is “Non-toxic”. The inhibition entry in data set [13] is “inactive”.
Turning to `CC1=CC(=O)OC1=O`, the outcome in data set [1] was inactive. For the same molecule, in data set [2], the Activity entry is recorded as “Non-toxic”. Also, the inhibition result in data set [3] was “inactive”.
As for `O=C(O)c1cn(C2CC2)c2cc(N3CCNCC3)c(F)cc2c1=O`, the outcome in data set [14] was inactive.
Turning to `O=C1O/C(=C\Br)C(Br)=C1CBr`, the result in data set [1] was Active. The Activity entry in data set [2] is “Non-toxic”. Also, in data set [3], the inhibition entry is “Active”.
